The record followed here is ChEMBL document CHEMBL1123247, “Nucleoside conjugates. 7. Synthesis and antitumor activity of 1-beta-D-arabinofuranosylcytosine conjugates of ether lipids” (J Med Chem, 1986).

For experiment [1], the system named is L1210. The experiment in a line: Antitumor activity was determined against the ip implanted L1210 leukemia in mice by range in survival days at 100 mg/kg (treatment of 1-5qd schedule) dosage; 18-32. Particulars: route intraperitoneal. The format is functional, Mus musculus. The procedure, abridged: (§1)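 DBA/2J mice, 23-28 g, in groups of 6, were inoculated ip with 1×10^6 L1210 cells on day 0. Dosing was ip starting 24 h later on the stated daily schedules. Conjugates were given as sonicated solutions and reference prodrugs as suspensions in 0.9% NaCl with 0.5% Tween-80. Mice were observed daily until death or 45 days. Median survival T/C was calculated from survivors per NCI protocols.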

For experiment [2], the system named is L1210. The experiment in a line: Antitumor activity against ip implanted L1210 leukemia in mice expressed as active dose range (1-5qd treatment schedule) required to produce increase in life span by >25% was determined; 60-100. Type of experiment: functional, Mus musculus. The method in brief:
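DBA/2J mice, groups of 6 (23-28 g), were inoculated ip with 1 × 10^6 L1210 cells on day 0. Dosing was ip from 24 h, in 0.9% NaCl with 0.5% Tween-80 (sonicated solution or suspension). Mice were observed daily until death or day 45. Median survival T/C followed NCI protocols, and ILS = (T/C − 1) × 100. Active range means doses giving ILS ≥25%; optimal dose means greatest ILS.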

Experiment [3] concerns L1210. The experiment is described as follows: Antitumor activity was determined against the ip implanted L1210 leukemia in mice by percent median survival rate (treated/control) at 400 mg/kg (treatment of 1qd schedule) dosage; 25.0/7.0. The format is functional, Mus musculus. To be noted: route intraperitoneal. The procedure, abridged: as §1
For experiment [4], the system named is L1210. The experiment is described as follows: Antitumor activity was determined against the ip implanted L1210 leukemia in mice by median survival time at 100 mg/kg (treatment of 1-5qd schedule) dosage; 23.0/7.0. Particulars: route intraperitoneal.
The subject of experiment [5] is P388. The experiment in a line: Antitumor activity was determined against the ip implanted P388 leukemia in mice by percent median survival rate (treated/control) at 60 mg/kg (1-5qd treatment schedule) dosage; 23.0/11.0. The format is functional, Mus musculus. To be noted: route intraperitoneal.
Experiment [6] relates to L1210. The experiment in a line: Antitumor activity was determined against the ic implanted L1210 lymphoid leukemia in mice by change in body weight at 300 mg/kg (1 qd treatment schedule) dosage.
The subject of experiment [7] is P388. The experiment is described as follows: Antitumor activity was determined against the ip implanted P388 leukemia in mice by range in survival days at 60 mg/kg (1-5qd treatment schedule) dosage; Range is 35->45. The format is functional, Mus musculus. To be noted: route intraperitoneal.
The test system of experiment [8] is P388. The experiment in a line: Antitumor activity was determined against the ip implanted P388 leukemia in mice by percent median survival rate (treated/control) at 60 mg/kg (1-5qd treatment schedule) dosage; >45.0/11.0. Type of experiment: functional, Mus musculus. Particulars: route intraperitoneal.
The test system of experiment [9] is P388. The experiment is described as follows: Antitumor activity was determined against the ip implanted P388 leukemia in mice by percent increase in life span at 500 mg/kg (1 qd treatment schedule) dosage. Type of experiment: functional, Mus musculus. Particulars: route intraperitoneal. The method in brief: (§2)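 DBA/2J mice, 23-33 g, in groups of 6, were inoculated ip with 1×10^6 P388 cells on day 0. Dosing was ip from 24 h on the stated schedules, in 0.9% NaCl with 0.5% Tween-80 (sonicated solution or suspension). Survival was followed daily until death or 45 days. Median T/C was calculated from survivors per NCI protocols, with ILS = (T/C − 1) × 100.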

For experiment [10], the system named is L1210. The experiment in a line: Antitumor activity was determined against the ip implanted L1210 leukemia in mice by range in survival days at 40 mg/kg (treatment of 1-5qd schedule) dosage; 24->45. Particulars: route intraperitoneal. The format is functional, Mus musculus. The method in brief:
as §1

In experiment [11] the test system is L1210. The experiment is described as follows: Antitumor activity against ic implanted L1210 lymphoid leukemia in mice expressed as active dose range (1,5,9qd treatment schedule) required to produce increase in life span by >25% was determined; Range 67-133. The format is functional, Mus musculus. The procedure, abridged: (§3)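 DBA/2J mice, groups of 6 (26-32 g), got 1 × 10^5 L1210 cells ic on day 0. Dosing was ip starting 24 h later, as a sonicated solution or suspension in 0.9% NaCl with 0.5% Tween-80, over a wide dose range. Mice were followed daily until death. Median survival T/C was taken from survivors per NCI protocols, and ILS = (T/C − 1) × 100. Active range means doses giving ILS ≥25%; optimal dose means greatest ILS.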

Experiment [12] concerns P388. The experiment in a line: Antitumor activity was determined against the ip implanted P388 leukemia in mice by change in […] at 133 mg/kg (treatment of 1qd schedule) dosage. The format is functional, Mus musculus. To be noted: dose 300 mg/kg; route intraperitoneal; in the assay text read “300 mg/kg” for “133 mg/kg”. The procedure, abridged:
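P388 leukemia, 1×10^6 cells implanted ip on day 0 into DBA/2J mice, groups of 6 (wt 23-33 g). Dosing ip started 24 h post-inoculation, vehicle 0.9% NaCl containing 0.5% Tween-80. Animals were observed daily until death or 45 days. Outputs were weight change, median survival T/C from survivors per NCI protocols, and %ILS = (T/C − 1) × 100.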

Experiment [13] deals with P388. The experiment is described as follows: Antitumor activity was determined against the ip implanted P388 leukemia in mice by 45-day survivors in mice at 60 mg/kg (treatment of 1-5qd schedule) dosage. Type of experiment: functional, Mus musculus. To be noted: route intraperitoneal. The method in brief:
as §2

For experiment [14], the system named is L1210. The experiment in a line: Antitumor activity was determined against the ip implanted L1210 leukemia in mice by percent median survival rate (treated/control) at 80 mg/kg (treatment of 1-5qd schedule) dosage; 25.5/7.0. Particulars: route intraperitoneal. Type of experiment: functional, Mus musculus. The method in brief:
as §1

The subject of experiment [15] is L1210 leukemia (mouse). The experiment is described as follows: Antitumor activity was determined against the ic implanted L1210 lymphoid leukemia in mice by percent median survival rate (treated/control) at 500 mg/kg (treatment of 1qd schedule) dosage; 23.0/7.0.
Experiment [16] deals with L1210. The experiment in a line: Antitumor activity was determined against the ic implanted L1210 lymphoid leukemia in mice by percent increase in life span at 100 mg/kg (treatment of 1-5qd schedule) dosage. Type of experiment: functional, Mus musculus. The procedure, abridged:
as §3

Experiment [17] concerns P388. The experiment in a line: Antitumor activity against ip implanted P388 leukemia in mice expressed as active dose range (1-5qd treatment schedule) required to produce increase in life span by >25% was determined; Range is 20-200. The format is functional, Mus musculus. The method in brief: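 P388 leukemia: 1 × 10^6 cells were given ip on day 0 to DBA/2J mice, groups of 6 (23-33 g). Treatment was ip from 24 h after inoculation, vehicle 0.9% NaCl with 0.5% Tween-80. Mice were observed daily until death or 45 days. Median survival T/C was calculated from survivors per NCI protocols, and ILS = (T/C − 1) × 100. Active range means doses giving ILS ≥25%; optimal dose means greatest ILS.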

Experiment [18] relates to L1210. The experiment is described as follows: Antitumor activity was determined against the ip implanted L1210 leukemia in mice by percent median survival rate (treated/control) at 200 mg/kg (treatment of 1-5qd schedule) dosage; 17.0/7.0. The format is functional, Mus musculus. To be noted: route intraperitoneal. The method in brief: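 DBA/2J mice in groups of 6 (wt 23-28 g) were inoculated ip with 1×10^6 L1210 cells on day 0. Dosing was ip from 24 h, in 0.9% NaCl with 0.5% Tween-80 (conjugates sonicated), across a range of doses. Mice were observed daily until death or 45 days. Median T/C was computed from survivors per NCI protocols, and ILS = (T/C − 1)×100.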

Experiment [19] has as its system L1210. The experiment is described as follows: Antitumor activity was determined against the ip implanted L1210 leukemia in mice by range in survival days at 200 mg/kg (treatment of 1-5qd schedule) dosage; Range is 15-17. The format is functional, Mus musculus. To be noted: route intraperitoneal. The method in brief: as §1

In experiment [1], `CCCCCCCCCCCCCCCCCCOCC(COP(=O)(O)OP(=O)(O)OC[C@H]1O[C@@H](n2ccc(N)nc2=O)[C@@H](O)[C@@H]1O)OC(=O)CCCCCCCCCCCCCCC` (mixture of isomers) displayed a Range of 18. The molecule also returned an Active dose range in experiment [2] of 60 mg/kg/day. Moreover, the T/C (usually the ratio of treated to control) in experiment [3] was determined as 25%; in [5], 23%. Besides, the median survival time in experiment [4] is 23 days.

With `CCCCCCCCCCCCCCCC(=O)OC[C@H](COP(=O)(O)OP(=O)(O)OC[C@H]1O[C@@H](n2ccc(N)nc2=O)[C@@H](O)[C@@H]1O)OC(=O)CCCCCCCCCCCCCCC`, the Weight change in experiment [6] is -0.88 g mouse-1. For the same molecule, the Range is reported as 35 in [7] and 24 in experiment [10]. Further, the T/C in experiment [8] is >45%. In addition, the ILS in [9] is reported as >309. Besides, the Active dose range in experiment [11] stood at 67 mg/kg/day.

Regarding `CCCCCCCCCCCCCCCCOCC(COP(=O)(O)OP(=O)(O)OC[C@H]1O[C@@H](n2ccc(N)nc2=O)[C@@H](O)[C@@H]1O)OC(=O)CCCCCCCCCCCCCCC` (mixture of isomers), the Weight change in [12] is reported as -1.51 g mouse-1. In addition, the Survivors in experiment [13] came out at 6. Also, the T/C in [14] is on record as 25.5%; in experiment [15], 23%. In experiment [16], this molecule came in with an ILS of 214.

In [17], `Nc1ccn([C@@H]2O[C@H](CO)[C@@H](O)[C@@H]2O)c(=O)n1` [CYTARABINE] yielded an Active dose range of 20 mg/kg/day. In [18], this molecule came in with a median survival time of 17 days. The molecule also showed a Range in experiment [19] of 15.
